# Sampled rows, rich in hits. Any-hit rate of the full collection: about 3.2%.
# JMJD2C inh: human JMJD2C demethylase inhibition; Q9H3R0; 330,000 tested, 0.069% active; GST-JMJD2C(1-420) H3K9me3 demethylation, DELFIA europium; inhibition, % at 2.35 µM;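 active = more than half of a compound's replicate wells show inhibition beyond 50%, single wells judged on their own value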;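 also: signal counts dimethyl H3K9 product captured on neutravidin plate; 0% = median of DMSO wells and 100% = 0.3 times that DMSO median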
# SMARCA2 activ: increases SMARCA2 function in MMTV reporter cells; 370,000 tested, 1% active; activation, % at 9.1 µM; MG213 cells, MMTV-luciferase reporter, dexamethasone, overnight; in the data active = activation above about 7.8%;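 also: 0% = vehicle wells and 100% = reference activator wells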
# NR2E3 ag-1: human photoreceptor-specific nuclear receptor agonism. inhibition of corepressor binding, % at 3.98 µM. 360,000 tested, 0.35% active. CHO-S Gal4-NCOR/VP16-NR2E3 two-hybrid, luciferase;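 active = inhibition above the mean of all tested compounds plus 3 SD, cut at about 70% in these data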;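 also: 0% = DMSO with NR2E3 transfected cells and 100% = cells lacking NR2E3 construct; higher means lower luciferase signal from less NR2E3 corepressor binding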
# DAX1 inh-1: blocks DAX1 repression of SF-1 activated StAR promoter | HEK293T StAR-luciferase reporter, SF-1/DAX-1 repression relief | AID 652010 | 370,000 tested, 1.1% active | inhibition, % at 6.8 µM;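 active = inhibition above the mean over all tested compounds plus 3 SD, cut at about 3.6% in these data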;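 also: 0% = DAX-1 cells with DMSO and 100% = cells lacking DAX-1 with DMSO; higher inhibition means more luminescence from relief of DAX-1 repression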
# NR2E3 ag-2: activates human photoreceptor nuclear receptor NR2E3 | GST-NR2E3/biotin-RetCOR TR-FRET, 1536-well | Q9Y5X4 | inhibition of corepressor binding, % at 4.78 µM | 320,000 tested, 0.12% active;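 active = percent inhibition above the cutoff of mean plus 3 SD of all tested compounds, set per screening campaign, cut at about 20% in these data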;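 also: 0% = DMSO wells and 100% = biotin wells as full block of FRET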
#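 Material – GST-tagged NR2E3 plus biotinylated RetCOR corepressor · Quantity – NR2E3 fusion 1.35 nM · Times – 5 h incubation at 4 °C · Medium – pH 7.5 Tris-based buffer · Technique – TR-FRET, Eu(K)-anti-GST donor, streptavidin-D2 acceptor, ex 340, em 617/671 nm · Benchmarks – high control biotin, low control 0.6% DMSO · Format – 1536-well plates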
# DAX1 inh-2: NR0B1 (DAX1) inhibition. P51843. HEK293 Gal4-DAX1 luciferase reporter, luminescence. inhibition, % at 6.75 µM. 340,000 tested, 0.99% active. AID 504766;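 active = inhibition above the mean over all tested compounds plus 3 SD, cut at about 4.2% in these data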;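 also: 0% = DAX1-transfected cells with DMSO and 100% = empty-vector control cells with DMSO; inhibition shows as a rise in luminescence from relieved DAX1 repression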
# Target sequence (P51843 207-470 limits assumed): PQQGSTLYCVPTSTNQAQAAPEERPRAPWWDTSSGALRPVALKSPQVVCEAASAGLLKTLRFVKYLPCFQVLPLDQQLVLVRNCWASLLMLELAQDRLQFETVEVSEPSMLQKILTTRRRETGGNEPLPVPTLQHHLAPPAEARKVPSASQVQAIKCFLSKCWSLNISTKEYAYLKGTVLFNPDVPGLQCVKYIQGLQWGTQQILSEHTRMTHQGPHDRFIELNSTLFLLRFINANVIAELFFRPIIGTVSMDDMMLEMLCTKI
# SMARCA2 act conf: SMARCA2 activation, confirmation screen; 3,500 tested, 30% active; activation, % at 9.1 µM; MG213 cells, MMTV-luciferase with dexamethasone, luminescence, overnight; MG213 cells expressing E1A, Rb sequestered; DMSO wells 0%, reference activator 100%; shares compounds with SMARCA2 activ;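 active = activation above its plate's cutoff, the mean activation of tested wells plus 3 SD, cut at about 7.9% in these data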
# VP16 Luc act: counter-screen for SMARCA2 activators: GAL4-VP16 luciferase reporter activation. shares compounds with SMARCA2 activ. HEK293 GAL4-VP16 pG5luc reporter, luciferase luminescence; scaled: DMSO wells 0%, SAHA wells 100%. activation, % at 9.1 µM. 3,500 tested, 41% active;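 active = activation above the solvent-only control well mean plus 3 SD, averaged across control plates, cut at about 5.2% in these data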
# * marks the source's active call; other numbers are inactive results; . = no result given.
SMILES,JMJD2C inh,SMARCA2 activ,NR2E3 ag-1,DAX1 inh-1,NR2E3 ag-2,DAX1 inh-2,SMARCA2 act conf,VP16 Luc act
Cc1ccc(C)c(N2CCN(c3cnn(-c4nc5ccccc5s4)c(=O)c3Cl)CC2)c1,6,9.3*,-122,3.7*,-1,3,4,6.5*
CCC(=O)N(C)CCc1cc2c(c(OC)c1/C=N/NS(=O)(=O)c1ccc(C)cc1)OCO2,-4,-2,-11,0,0,1,.,.
CCCc1nnc2c(N(C)S(=O)(=O)c3ccccc3)nc3ccccc3n12,-6,-4,19,0,1,0,.,.
Cc1cccc(/C(N)=N/OC(=O)c2ccoc2C)c1,-1,8.1*,-43,1,0,2,13*,13*
O=C(NC1CCCC1)c1ccc(CN2CCOCC2)cc1,-1,-1,12,0,0,1,.,.
CC(=O)N1N=C(c2ccc(C)cc2)OC1c1ccc(C)cc1 (stereo not drawn),3,1,-10,0,0,0,.,.
COc1ccc(-c2nc(-c3ccc(C(=O)O)cc3)no2)cc1,2,8.4*,-161,3.9*,4,0,8.4*,15*
CC1CCC(=NO)C(=NO)C1 (stereo not drawn),.,0,-5,0,.,-1,.,.
C=CCN1C(=O)[C@@H](CC(=O)NCCCOC)[C@]2(C(=O)OCC)CCCCC/C=C/12,.,-4,.,1,.,.,.,.
COc1ccc(/C=C2\OC(=O)c3c(OC)cccc32)cc1OC,6,8.6*,-150,4,5,1,22*,14*
Cc1ccc(-c2cccc3[nH]cc(C)c23)s1,.,-2,.,-1,.,.,.,.
Cc1ccc(CSc2nnc(-c3ccncc3)n2N)cc1,7,8.8*,-16,0,0,.,-1,0
C=CCOC(=O)N[C@H](c1cccc(OC)c1)[C@H](C)/C=C/CC(=O)OC,.,-1,.,0,.,.,.,.
CC(C)CN1C(=O)C[C@]2(C(=O)N(C)c3ccc(NS(=O)(=O)c4ccc(F)cc4)cc32)C1c1ccccc1 (stereo partly drawn),.,-3,.,-1,.,.,.,.
O=S1(=O)C[C@H](N2CCN(CCO)CC2)[C@@H](COCc2ccccc2)N1,.,8.1*,13,1,.,.,-4,3

# Assay outcomes (PubChem BioAssay)
